According to ChEMBL document CHEMBL1133510, “Synthesis and evaluation of novel steroidal oxime inhibitors of P450 17 (17 alpha-hydroxylase/C17-20-lyase) and 5 alpha-reductase types 1 and 2” (J Med Chem, 2000):
pIC50: −log10 of the molar value.

Key:
[1] = target: T1, 3-oxo-5-alpha-steroid 4-dehydrogenase 2 (Homo sapiens, UniProt P31213); assay: Inhibition of steroid 5-alpha-reductase type 2 from human BPH tissue at 210 nM testosterone; No inhibition
T1 sequence (P31213 whole entry): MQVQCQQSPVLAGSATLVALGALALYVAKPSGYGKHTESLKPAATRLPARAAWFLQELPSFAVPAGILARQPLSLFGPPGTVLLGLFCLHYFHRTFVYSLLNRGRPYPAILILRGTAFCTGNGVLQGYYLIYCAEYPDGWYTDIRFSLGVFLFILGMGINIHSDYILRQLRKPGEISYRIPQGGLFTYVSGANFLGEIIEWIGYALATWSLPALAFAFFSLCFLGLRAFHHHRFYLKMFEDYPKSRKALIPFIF
Summary of the method: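 Enzyme from prostate homogenate of BPH patients, assayed at pH 5.5 with radiolabeled testosterone at 210 nM; product separated by HPLC. IC50 taken as inhibitor concentration giving 50% inhibition; mean of at least two experiments.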

[2] = target: T2, Steroid 17-alpha-hydroxylase/17,20 lyase (Rattus norvegicus, UniProt P11715); assay: Evaluated for the inhibitory activity towards Cytochrome P450 17 rat enzyme using testicular microsome at 25 uM of substrate (progesterone); parameters: species or system Testis
T2 sequence (P11715 whole entry): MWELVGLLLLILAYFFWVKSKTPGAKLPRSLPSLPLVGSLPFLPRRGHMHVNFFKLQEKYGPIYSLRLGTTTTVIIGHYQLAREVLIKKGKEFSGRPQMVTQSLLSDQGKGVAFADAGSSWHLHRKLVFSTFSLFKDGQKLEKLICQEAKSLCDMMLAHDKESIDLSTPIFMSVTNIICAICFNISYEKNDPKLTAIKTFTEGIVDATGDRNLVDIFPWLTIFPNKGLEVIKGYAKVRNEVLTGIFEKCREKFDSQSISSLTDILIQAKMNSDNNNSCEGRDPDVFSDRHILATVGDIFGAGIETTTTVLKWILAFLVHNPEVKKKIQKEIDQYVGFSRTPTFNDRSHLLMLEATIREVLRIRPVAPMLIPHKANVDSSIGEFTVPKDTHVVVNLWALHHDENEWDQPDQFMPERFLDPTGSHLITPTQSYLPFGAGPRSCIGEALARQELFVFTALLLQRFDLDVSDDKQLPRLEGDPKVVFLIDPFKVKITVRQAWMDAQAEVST
Summary of the method: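 Testicular microsomes (human for human enzyme, rat for rat enzyme) incubated with progesterone substrate at 25 µM; product measured by RP-HPLC with UV detection. IC50 = concentration giving 50% inhibition, mean of at least two experiments.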

[3] = target: T3, Steroid 17-alpha-hydroxylase/17,20 lyase (Homo sapiens, UniProt P05093); assay: Evaluated for the inhibitory activity towards Cytochrome P450 17 human enzyme using testicular microsome at 25 uM of substrate (progesterone); parameters: species or system Testis
T3 sequence (P05093 whole entry): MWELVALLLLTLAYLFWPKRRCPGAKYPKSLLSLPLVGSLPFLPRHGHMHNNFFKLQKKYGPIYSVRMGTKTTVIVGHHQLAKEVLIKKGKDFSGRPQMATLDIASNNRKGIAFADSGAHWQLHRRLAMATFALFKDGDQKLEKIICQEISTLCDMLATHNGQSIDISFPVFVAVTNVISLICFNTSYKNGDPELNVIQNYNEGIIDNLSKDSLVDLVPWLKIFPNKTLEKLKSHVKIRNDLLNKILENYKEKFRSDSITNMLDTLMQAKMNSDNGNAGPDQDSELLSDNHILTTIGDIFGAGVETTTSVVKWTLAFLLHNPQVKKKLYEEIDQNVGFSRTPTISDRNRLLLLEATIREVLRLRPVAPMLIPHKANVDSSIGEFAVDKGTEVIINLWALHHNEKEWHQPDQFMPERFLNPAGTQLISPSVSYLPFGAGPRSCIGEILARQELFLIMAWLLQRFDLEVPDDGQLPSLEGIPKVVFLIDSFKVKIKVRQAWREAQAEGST

[4] = target: T4, 3-oxo-5-alpha-steroid 4-dehydrogenase 1 (Homo sapiens, UniProt P18405); assay: Evaluated for the inhibitory activity against human steroid 5-alpha-reductase type I in human DU-145 cell assay at 5 nM of androstenedione; type: cell-based
T4 sequence (P18405 whole entry): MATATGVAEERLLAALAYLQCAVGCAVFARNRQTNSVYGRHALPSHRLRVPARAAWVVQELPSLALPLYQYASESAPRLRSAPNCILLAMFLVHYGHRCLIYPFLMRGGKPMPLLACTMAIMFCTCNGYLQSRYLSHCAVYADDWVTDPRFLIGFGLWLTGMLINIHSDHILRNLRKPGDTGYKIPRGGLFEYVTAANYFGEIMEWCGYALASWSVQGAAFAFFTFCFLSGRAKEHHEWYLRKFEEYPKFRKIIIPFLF
Summary of the method: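 Whole human DU-145 cells as source of type 1 enzyme, incubated with radiolabeled androstenedione at 5 nM; HPLC separation of product. IC50 = inhibitor concentration giving 50% inhibition; mean of at least two experiments.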

IC50 [1]: Not Active
pIC50 [2]: < 3.90
pIC50 [3]: 6.70
pIC50 [4]: < 5.00
SMILES: C/C(=N/O)C1=CC=C2C3CCC4=CC(=O)CCC4(C)C3CCC12C (centres undefined)
